PHOSPHO1 block: blocks human PHOSPHO1 phosphatase activity. recombinant PHOSPHO1, absorbance phosphatase assay. inhibition, % at 13.3 µM. 290,000 compounds, 1.1% hits. Q8TCT1; in the data active means inhibition above about 60%
Target sequence (Q8TCT1 whole entry, looked up): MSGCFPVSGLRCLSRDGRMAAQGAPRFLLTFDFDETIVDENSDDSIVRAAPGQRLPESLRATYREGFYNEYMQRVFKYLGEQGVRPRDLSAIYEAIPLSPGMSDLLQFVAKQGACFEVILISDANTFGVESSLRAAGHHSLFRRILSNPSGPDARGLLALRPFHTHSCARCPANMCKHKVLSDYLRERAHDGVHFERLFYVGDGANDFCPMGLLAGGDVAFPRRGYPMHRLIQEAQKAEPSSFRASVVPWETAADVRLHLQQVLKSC
VIM-2 inhibitor: inhibitors of Pseudomonas aeruginosa VIM-2 metallo-beta-lactamase | purified VIM-2, nitrocefin hydrolysis, epi-absorbance fluorescence | inhibition, % at 5.6 µM | 290,000 compounds, 0.89% hits | AID 1527;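 active means inhibition above the mean of all tested compounds plus 3 SD, cutoff set per screening run, cut at about 7.5% in these data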;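 further: red hydrolysis product quenches plate fluorescence so inhibitors raise well fluorescence; 0% = enzyme with DMSO and 100% = DMSO without enzyme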
NS3 helicase inh: HCV NS3 helicase inhibition | NS3 helicase DNA unwinding, Cy5 molecular beacon fluorescence | inhibition, % at 10.9 µM | 290,000 compounds, 0.56% hits | AID 1800;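 active means inhibition above the mean of all tested compounds plus 3 SD, set per campaign, cut at about 35% in these data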;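 further: 0% = DMSO wells and 100% = thioflavine S control wells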
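Measured by: Cy5 fluorescence, 0 and 60 min reads / Assay system: NS3 helicase fragment of HCV / Control set: low DMSO, high thioflavine S at 110 µM / Times: 1 h reaction at 25 °C, ATP-initiated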
IMP-1 inhibitor: inhibitors of Pseudomonas aeruginosa IMP-1 metallo-beta-lactamase. purified IMP-1, nitrocefin hydrolysis, epi-absorbance fluorescence. inhibition, % at 5.6 µM. 290,000 compounds, 0.45% hits. AID 1556;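 active means inhibition above the mean plus 3 SD of all compounds in the same screening run, cut at about 4.5% in these data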;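 further: 0% = IMP-1 with DMSO and 100% = DMSO wells lacking enzyme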
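system = purified recombinant IMP-1 beta-lactamase | amount = 0.2 nM IMP-1, as dispensed | medium = HEPES buffer pH 7.1 with ZnSO4 and Brij 35 | times = 25 °C, 15 min preincubation, 25 min reaction | detection = plate fluorescence quenching by hydrolysis product, ex 480/em 530 nm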
UBC9 SUMO inh: SUMOylation inhibition; AID 2006; 290,000 compounds, 0.36% hits; HTRF SUMOylation assay, SAE1/SAE2 + UBC9, in vitro; inhibition, % at 35 µM; P63279; in the data active means inhibition above about 50%, passing the limit was not always enough; inconclusive means no clear call, values can overlap the other calls
Target sequence (P63279 whole entry, looked up): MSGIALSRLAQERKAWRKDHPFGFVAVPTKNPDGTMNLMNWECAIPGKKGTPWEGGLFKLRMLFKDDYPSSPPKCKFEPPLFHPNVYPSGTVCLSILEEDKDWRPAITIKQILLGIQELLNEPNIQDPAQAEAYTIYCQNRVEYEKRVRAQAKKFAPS
core dimer inh: HCV core protein dimerization inhibition | TR-FRET GST/Flag-core106 dimerization, 1536-well | 300,000 compounds, 0.33% hits | inhibition, % at 5 µM;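 active means inhibition above the mean of all tested compounds plus 3 SD, set per screening campaign, cut at about 45% in these data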
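Assay system: GST-tagged and Flag-tagged HCV core protein residues 1-106 / Times: compound-protein-antibody incubation 4 h at 22.5 °C / Signal: time-resolved FRET, ex 340 nm, em 617 and 671 nm / Evaluation: % inhibition based on acceptor/donor emission ratio / Benchmarks: wells lacking GST-core106 and wells with excess unlabelled core106 / Repeats: singlicate, one well per compound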
* marks the source's active call; other numbers are inactive results. This is a sample that favours compounds with a hit; in the whole collection about 3.1% have one here.

Screening COc1ccc(C2=Nn3c(nnc3-c3ccco3)SC2)cc1 returned PHOSPHO1 block 35, VIM-2 inhibitor 9.8*, NS3 helicase inh -1, IMP-1 inhibitor -3, UBC9 SUMO inh 6 and core dimer inh 8.
Cc1cc(NC(=O)CN2C(=O)c3ccccc3C2=O)no1 was read as PHOSPHO1 block 42, VIM-2 inhibitor -2, NS3 helicase inh 1, IMP-1 inhibitor -1, UBC9 SUMO inh 11 and core dimer inh 1.
For COCCn1c(SCC(=O)Nc2ccccc2OC)nc2ccccc2c1=O the results were PHOSPHO1 block 32, VIM-2 inhibitor -2, NS3 helicase inh 2, IMP-1 inhibitor -3, UBC9 SUMO inh -6 and core dimer inh 6.
For C/C(=N\NC(=O)Cc1ccc(Cl)cc1)c1ccccc1O the results were PHOSPHO1 block 41, VIM-2 inhibitor -5, NS3 helicase inh -12, IMP-1 inhibitor -4, UBC9 SUMO inh 6 and core dimer inh -6.
Screening Cc1ccc(NC(=O)CSC(C)C(=O)OCC(=O)N2CCN(C(=O)c3ccco3)CC2)cc1 (stereo unspecified) returned core dimer inh 0.
For CCCN(S(=O)(=O)c1ccccc1F)S(=O)(=O)c1ccccc1Br the results were PHOSPHO1 block 36, VIM-2 inhibitor -4, NS3 helicase inh -6, IMP-1 inhibitor 0, UBC9 SUMO inh 7 and core dimer inh -11.
CCCn1nc(NC(=O)CC(C)C)c2cc3ccccc3nc21 was read as PHOSPHO1 block 69*, VIM-2 inhibitor -1, NS3 helicase inh -2, IMP-1 inhibitor -3, UBC9 SUMO inh 30 and core dimer inh -1.
Cc1c(/C(O)=C2/C(=O)C(=O)N(CCN3CCOCC3)C2c2ccccn2)cnn1-c1ccccc1 (stereo unspecified) was read as PHOSPHO1 block 60*, VIM-2 inhibitor -3, NS3 helicase inh 8, IMP-1 inhibitor -4, UBC9 SUMO inh 4 and core dimer inh 7.
`COC(=O)c1ccc2nc(-c3ccc(S(C)(=O)=O)cc3)cn2c1` gave PHOSPHO1 block 37, VIM-2 inhibitor 0, NS3 helicase inh 6, IMP-1 inhibitor 0, UBC9 SUMO inh 24 and core dimer inh -3.
CCCCNC(=O)c1cc2c(=O)n3cccc(C)c3nc2n1C was read as PHOSPHO1 block 1 and UBC9 SUMO inh 13.
CCc1nnc(NC(=O)C2CCCN2C(=O)Nc2ccc(Cl)cc2)s1 (stereo unspecified) was read as PHOSPHO1 block 9, VIM-2 inhibitor -2, NS3 helicase inh 7, IMP-1 inhibitor -2, UBC9 SUMO inh 5 and core dimer inh 1.
For Cc1cc(C(=O)O)c(CSCc2cc(C(=O)O)oc2C)o1 the results were PHOSPHO1 block 76*, VIM-2 inhibitor -3, NS3 helicase inh -1, IMP-1 inhibitor -3, UBC9 SUMO inh 24 and core dimer inh -4.
Screening Cc1cc([N+](=O)[O-])nn1CC(=O)NNC(=S)Nc1ccc([N+](=O)[O-])cc1 returned PHOSPHO1 block 58, VIM-2 inhibitor -5, NS3 helicase inh 6, IMP-1 inhibitor -3, UBC9 SUMO inh 2 and core dimer inh 0.
Screening CC(C)(C)c1cn(-c2ccc(Cl)cc2)c(=S)[nH]1 returned PHOSPHO1 block 74*, VIM-2 inhibitor -7, NS3 helicase inh -9, IMP-1 inhibitor -4, UBC9 SUMO inh 16 and core dimer inh 1.
Screening Cc1ccc(CNC(=O)CC(C)S(=O)(=O)c2ccc3c(c2)NC(=O)C(C)S3)cc1 (stereo unspecified) returned PHOSPHO1 block 43, VIM-2 inhibitor -1, NS3 helicase inh 0, IMP-1 inhibitor -3, UBC9 SUMO inh 1 and core dimer inh 4.
For CCc1ccc(C(=O)CSc2n[nH]c(C)n2)cc1 the results were PHOSPHO1 block 102*, VIM-2 inhibitor -2, NS3 helicase inh -2, IMP-1 inhibitor -4, UBC9 SUMO inh -6 and core dimer inh 0.
`Cn1c(C(=O)NCCN2CCOCC2)cc2c(=O)n(C)c3ccccc3c21` gave PHOSPHO1 block -9, VIM-2 inhibitor 13*, NS3 helicase inh 5, IMP-1 inhibitor -3, UBC9 SUMO inh 24 and core dimer inh 4.
For Cc1[nH]c2ccccc2c1C(=O)C(=O)NCc1ccncc1 the results were VIM-2 inhibitor -2, NS3 helicase inh 12, IMP-1 inhibitor -4 and core dimer inh 7.
For c1csc(-c2nn3c(Cn4cnc5ccccc54)nnc3s2)c1 the results were PHOSPHO1 block 83*, VIM-2 inhibitor -2, NS3 helicase inh 1, IMP-1 inhibitor -4, UBC9 SUMO inh -1 and core dimer inh -3.
`CC(C)Cc1nnc(NC(=O)CCS(=O)(=O)c2ccc(Cl)cc2)s1` gave PHOSPHO1 block 24, VIM-2 inhibitor 8.7*, NS3 helicase inh 2, IMP-1 inhibitor -2, UBC9 SUMO inh 13 and core dimer inh -1.
`COc1ccc(-c2cn3c(C)c(C(=O)Nc4ccncc4)sc3n2)cc1` gave PHOSPHO1 block 94*, VIM-2 inhibitor 0, NS3 helicase inh -18, IMP-1 inhibitor -1, UBC9 SUMO inh -14 and core dimer inh -58.
`COc1cc(/C=C/[N+](=O)[O-])ccc1OC(=O)c1cc2ccccc2oc1=O` gave VIM-2 inhibitor 0, NS3 helicase inh 10, IMP-1 inhibitor 1, UBC9 SUMO inh 17 and core dimer inh 70*.
NS(=O)(=O)c1ccc(S(=O)(=O)N(Cc2ccccc2F)CC2CCCO2)cc1 (stereo unspecified) was read as PHOSPHO1 block -2, VIM-2 inhibitor -1, NS3 helicase inh -2, IMP-1 inhibitor 5.0*, UBC9 SUMO inh -32 and core dimer inh 4.
COc1ccc(C)cc1NC(=O)CSc1nnc(-c2cc(C)[nH]n2)n1N was read as PHOSPHO1 block 33, VIM-2 inhibitor -3, NS3 helicase inh -5, IMP-1 inhibitor 0, UBC9 SUMO inh 3 and core dimer inh 3.
`Cc1ccc(-n2c(C)cc(/C([O-])=C(/C(=S)Nc3ccc(F)c(Cl)c3)[n+]3ccccc3)c2C)cc1` gave PHOSPHO1 block 84*, VIM-2 inhibitor -1, NS3 helicase inh 7, IMP-1 inhibitor -5, UBC9 SUMO inh 10 and core dimer inh 38.
Screening NS(=O)(=O)c1ccc(CCNC(=O)CCS(=O)(=O)c2ccc(Br)cc2)cc1 returned PHOSPHO1 block 15, VIM-2 inhibitor -1, NS3 helicase inh 8, IMP-1 inhibitor 7.8* and UBC9 SUMO inh 7.
CCOc1ccc2nc3c(cc2c1)CN(CCCO)C(=NCCOC)S3 was read as PHOSPHO1 block 91*, VIM-2 inhibitor -1, NS3 helicase inh -2, IMP-1 inhibitor 0, UBC9 SUMO inh -15 and core dimer inh 29.
COc1ccc(C2/C(=C(/O)c3ccc(Br)cc3)C(=O)C(=O)N2C)cc1 (stereo unspecified) was read as PHOSPHO1 block 51, VIM-2 inhibitor 3, NS3 helicase inh 9, IMP-1 inhibitor -1, UBC9 SUMO inh -7 and core dimer inh -3.

Compound activity from PubChem BioAssay.
